Experimental data as given in ChEMBL document CHEMBL1145425, “Antitumor agents 259. Design, syntheses, and structure-activity relationship study of desmosdumotin C analogs” (2007).
Converted amounts (≈) assume the structure as drawn.

Assays:
[1] = system: KB; assay: Cytotoxicity against human vincristine-resistant KB cells; type: functional; conditions: read-out: ED50 (the source's name)
Summary of the method: (§1)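 Sulforhodamine B growth assay. Lines kept in RPMI-1640 with 25 mM HEPES, 0.25% sodium bicarbonate, 10% FBS and kanamycin. Trypsinized cells seeded at 1500–7500 per well, with compound added from DMSO-diluted stock. After 3 days, attached cells fixed with cold 50% TCA, stained with 0.4% SRB, dye solubilized, absorbance read at 562 nm. ED50 is 50% growth reduction, averaged over at least three independent determinations.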

[2] = system: KB; assay: Cytotoxicity against human KB cells; type: functional; conditions: read-out: ED50 (the source's name); summary of the method: as §1
[3] = system: A549; assay: Cytotoxicity against human A549 cells; type: functional; conditions: read-out: ED50 (the source's name); summary of the method: as §1
[4] = system: 1A9; assay: Cytotoxicity against human 1A9 cells; type: functional; conditions: read-out: ED50 (the source's name); summary of the method: as §1
[5] = system: HUVEC; assay: Cytotoxicity against HUVEC; type: functional; conditions: Homo sapiens, read-out: ED50 (the source's name)
Summary of the method: (§2)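 HUVEC seeded at 1.5×10^3 per well in EGM-2; after 24 h (day zero) compound added in EGM-2 at 2× the desired concentration. Day-zero plate stained with crystal violet. Remaining plates kept 72 h at 37 °C, then stained with 0.5% crystal violet in 20% MeOH. Dye eluted with 1:1 EtOH:0.1 M sodium citrate and read at 540 nm. Run per the NCI Angiogenesis Resource Center protocol.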

[6] = system: HUVEC; assay: Antiangiogenesis activity against HUVEC; type: functional; conditions: Homo sapiens, read-out: ED50 (the source's name); summary of the method: as §2
[7] = system: PC-3; assay: Cytotoxicity against human PC3 cells; type: functional; conditions: read-out: ED50 (the source's name); summary of the method: as §1
[8] = system: A-431; assay: Cytotoxicity against human A431 cells; type: functional; conditions: read-out: ED50 (the source's name); summary of the method: as §1
[9] = system: HCT-8; assay: Cytotoxicity against human HCT8 cells; type: functional; conditions: read-out: ED50 (the source's name); summary of the method: as §1
[10] = Selectivity ratio of ED50 for KB cells to ED50 for KB-VIN cells; type: functional, Homo sapiens

Row | SMILES | EC50 [1] [µg/mL] | EC50 [2] [µg/mL] | EC50 [3] [µg/mL] | EC50 [4] [µg/mL] | EC50 [5] [µg/mL] | EC50 [6] [µg/mL] | EC50 [7] [µg/mL] | EC50 [8] [µg/mL] | EC50 [9] [µg/mL] | Ratio ED50 [10]
1 | COC1=C(C)C(O)=C(C(=O)/C=C/c2ccccc2)C(=O)C1(C)C [DESMOSDUMOTIN C] | 3 (≈ 9.6 µM) | 4 (≈ 12.8 µM) | 3.5 (≈ 11.2 µM) | 3.5 (≈ 11.2 µM) | 2.1 (≈ 6.72 µM) | < 4 | 11.1 (≈ 35.5 µM) | 5.1 (≈ 16.3 µM) | 3.7 (≈ 11.8 µM) | –
2 | CCc1ccc(/C=C/C(O)=C2/C(=O)C(C)=C(OC)C(C)(C)C2=O)cc1 | 1.9 (≈ 5.58 µM) | 6.9 (≈ 20.3 µM) | 6.1 (≈ 17.9 µM) | 5.3 (≈ 15.6 µM) | – | – | 15.1 (≈ 44.4 µM) | 12 (≈ 35.3 µM) | 10.5 (≈ 30.8 µM) | –
3 | CCC1=C(OC)C(CC)(CC)C(=O)C(C(=O)/C=C/c2ccc(CC)cc2)=C1O | 2.6 (≈ 6.8 µM) | 3.6 (≈ 9.41 µM) | 3.8 (≈ 9.93 µM) | 3.8 (≈ 9.93 µM) | – | – | 15 (≈ 39.2 µM) | 9.8 (≈ 25.6 µM) | 8.5 (≈ 22.2 µM) | –
4 | COC1=C(C)C(=O)/C(=C(O)/C=C/c2ccc(F)cc2)C(=O)C1(C)C | 2.7 (≈ 8.17 µM) | 3.7 (≈ 11.2 µM) | 3.3 (≈ 9.99 µM) | – | 2 (≈ 6.05 µM) | < 4 | 7.2 (≈ 21.8 µM) | 4.1 (≈ 12.4 µM) | 3.6 (≈ 10.9 µM) | –
5 | COC1=C(C)C(=O)/C(=C(O)/C=C/c2cccc(OC)c2)C(=O)C1(C)C | 2.4 (≈ 7.01 µM) | 3.3 (≈ 9.64 µM) | 2.8 (≈ 8.18 µM) | 2.9 (≈ 8.47 µM) | 1.6 (≈ 4.67 µM) | < 4 | 14.3 (≈ 41.8 µM) | 4.5 (≈ 13.1 µM) | 2.9 (≈ 8.47 µM) | –
6 | COC1=C(C)C(=O)/C(=C(O)/C=C/c2cccc3ccccc23)C(=O)C1(C)C | 1.3 (≈ 3.59 µM) | 2.8 (≈ 7.73 µM) | 3.6 (≈ 9.93 µM) | – | 1.8 (≈ 4.97 µM) | < 4 | 9 (≈ 24.8 µM) | 4.1 (≈ 11.3 µM) | 2.3 (≈ 6.35 µM) | –
7 | COC1=C(C)C(=O)/C(=C(O)/C=C/c2cc(C)cc(C)c2)C(=O)C1(C)C | 1.6 (≈ 4.7 µM) | 3.1 (≈ 9.11 µM) | 4.3 (≈ 12.6 µM) | – | 2.5 (≈ 7.34 µM) | < 4 | 8.8 (≈ 25.9 µM) | 4 (≈ 11.8 µM) | 2.9 (≈ 8.52 µM) | –
8 | C=Cc1ccccc1/C=C/C(O)=C1/C(=O)C(C)=C(OC)C(C)(C)C1=O | 1.1 (≈ 3.25 µM) | 1.9 (≈ 5.61 µM) | 2.2 (≈ 6.5 µM) | – | 1.1 (≈ 3.25 µM) | 1.1 (≈ 3.25 µM) | 4.6 (≈ 13.6 µM) | 2.6 (≈ 7.68 µM) | 2.1 (≈ 6.21 µM) | –
9 | COC1=C(C)C(=O)/C(=C(O)/C=C/c2ccco2)C(=O)C1(C)C | 8.8 (≈ 29.1 µM) | 9.9 (≈ 32.7 µM) | 10 (≈ 33.1 µM) | 7.9 (≈ 26.1 µM) | 2.4 (≈ 7.94 µM) | < 4 | 20.6 (≈ 68.1 µM) | 14.7 (≈ 48.6 µM) | 17.5 (≈ 57.9 µM) | –
10 | COC1=C(C)C(=O)/C(=C(O)/C=C/c2c(C)cc(C)cc2C)C(=O)C1(C)C | 1.84 (≈ 5.19 µM) | > 20 | 8 (≈ 22.6 µM) | 6.2 (≈ 17.5 µM) | – | – | > 20 | 20 (≈ 56.4 µM) | 8.4 (≈ 23.7 µM) | >5
11 | CCC1=C(OC)C(C)(C)C(=O)C(C(=O)/C=C/c2ccccc2)=C1O | 0.3 (≈ 0.919 µM) | 4.3 (≈ 13.2 µM) | 5.5 (≈ 16.9 µM) | 3.8 (≈ 11.6 µM) | – | – | 18.9 (≈ 57.9 µM) | 13.8 (≈ 42.3 µM) | 9.4 (≈ 28.8 µM) | 14.3
12 | COC1=C(C)C(=O)/C(=C(O)/C=C/c2ccc(C)cc2)C(=O)C1(C)C | 1.9 (≈ 5.82 µM) | 3.9 (≈ 11.9 µM) | 4.3 (≈ 13.2 µM) | – | 2.4 (≈ 7.35 µM) | < 4 | 8.2 (≈ 25.1 µM) | 5.1 (≈ 15.6 µM) | 4.1 (≈ 12.6 µM) | –
13 | COC1=C(C)C(=O)/C(=C(O)/C=C/c2cccs2)C(=O)C1(C)C | 3.4 (≈ 10.7 µM) | 5.5 (≈ 17.3 µM) | 4.5 (≈ 14.1 µM) | 4 (≈ 12.6 µM) | 2.5 (≈ 7.85 µM) | < 4 | 18.2 (≈ 57.2 µM) | 10.8 (≈ 33.9 µM) | 8.6 (≈ 27 µM) | –
